A short description of the data set: Toxicity liver stage against HepG2, at 10uM. Format: cell-based. Also on record: test concentration 10 uM, cell line HepG2-A16-CD81EGFP. The settings on record: human, HepG2-A16-CD81EGFP cells; read-out: INHIBITION
In short, it runs like this:
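Uninfected HepG2-A16-CD81EGFP cells, 3 × 10^3 per well, 1536-well, plated on prespotted compound at 10 μM final, parasite-free screening media added to match infected plates; puromycin 10 μM positive, DMSO 0.5% negative; run in parallel with 48 h PbLuc assay at 37 °C, 5% CO2; viability by CellTiter-Glo luminescence, normalized to controls.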

`Cc1nn(C)c(C)c1CC(=O)NCc1ccnc(N2CCOCC2)c1`: the cytotoxicity at 10 µM is -14.7%.
The result for `O=C(CCC1CCCN(C(=O)CCN2CCCCO2)C1)N1CCCC1` (stereo not drawn) reads 2.11%; that for `CCc1nnc2n1CCN(CC(=O)N(CC)C1=CCCCC1)C2`, -0.0192%; that for `CNC(=O)Cn1c(CO)cnc1SCc1ccccc1Cl`, 2.6%.
The value for `Cn1nccc1CCC(=O)NC1CCCN(c2ccccn2)C1` (stereo not drawn) was 4.18%; that for `Cc1cc(C(=O)N2CC(O)CO2)c2ccc(C)c(C)c2n1` (stereo not drawn) was 11.3%; that for `CCc1ncc(C(=O)N2CCOCC2c2c(C)n[nH]c2C)s1` (stereo not drawn) was -5.61%.
The value for `Cc1ccc(-c2ncc(C(=O)NCCNC(=O)C(C)C)s2)c(C)c1` was -6.53%.
Turning to `Cc1nc(CNC(=O)c2cc(COc3ccccc3)[nH]n2)n[nH]1`, the cytotoxicity at 10 µM came out at 8.52%.
The value for `CC(C)c1ccnc(N[C@H]2COC[C@@H]2N2CCCC2)n1` was -4.48%.
The value for `CC(C)N1CCO[C@H]2CN(S(=O)(=O)c3ccc(C#N)cc3)C[C@H]21` was 7.55%.
The value for `Cc1cc(C2CCCN2C(=O)CN2CC3(CCNCC3)OC2=O)on1` (stereo not drawn) was 16.4%.
`CC(=O)N1CC[C@@H]2CN(C(=O)c3ccco3)CCO[C@@H]2C1`: the cytotoxicity at 10 µM was 2.93%.
In the case of `Cc1ccc(N2CCC3(CCN(Cc4nccs4)CC3)CC2)nn1`, the cytotoxicity at 10 µM stood at 10.6%.
The result for `N#Cc1csc(CNCCOc2ncccc2Cl)c1` reads 8.01%; that for `CC(C1CCN(Cc2ccc(N(C)C)nc2)CC1)N1CCOCC1` (stereo not drawn), 6.06%; that for `CN1CCCC(c2ccnc(C(=O)NCC3CC3)c2)C1` (stereo not drawn), 3.89%.
As for `CC(C)c1ccc(O)c(C(=O)N2CCN(Cc3cscn3)CC2)c1`, the cytotoxicity at 10 µM was -3.24%.
The value for `Cc1cnn(C(C)C2CC2)c1NC(=O)c1ncccc1O` (stereo not drawn) was 7.4%; that for `COCCOC1CCN(C(C(=O)O)c2c(Cl)cccc2OC)CC1` (stereo not drawn) was 6.15%; that for `Cc1cc(C(=O)NCCCn2nccc2C2CC2)c(=O)[nH]c1C` was 9%.
The result for `CC(NC(=O)NCCCn1cncn1)c1ccc(F)cc1` (stereo not drawn) reads -9.92%.
The result for `CCc1ocnc1C(=O)N1CCN(c2nncc3ccccc23)CC1` reads 6.61%; that for `COC(=O)NCCC(=O)NC(C)Cc1cccc(Br)c1` (stereo not drawn), -15.8%.
On to `COc1ccccc1N1CCC(CNS(=O)(=O)c2cccc(C#N)c2)C1` (stereo not drawn), for which the cytotoxicity at 10 µM was -4.13%.
The result for `COCCC(=O)Nc1ccnc(Oc2ccccc2)c1` reads 7.85%; that for `Cc1cc(N(C)C)nc(N2CCn3c(nnc3C(C)C)C2)n1`, 19%.
The value for `Cc1ccc(C(=O)Nc2ccc3c(c2)N(C)CCN(C)C3)c(=O)[nH]1` was -2.17%; that for `COCC1c2c(cnn2C)CCN1C(=O)c1cc(C)on1` (stereo not drawn) was -79.5%.
As to `COc1cc(N(C)Cc2noc(CC(C)C)n2)ncn1`, the cytotoxicity at 10 µM is -0.71%.
The value for `CCC(=O)N1CCOC(c2cc(Nc3nncs3)cc(C)n2)C1` (stereo not drawn) was 5.67%; that for `O=C(c1cncc(F)c1)N1CCC(c2ncc[nH]2)CC1` was -1.39%.
The value for `CC(=O)N1N=C(c2ccccc2)OC1C(=O)NCCN(C(C)C)C(C)C` (stereo not drawn) was 0.238%.
The value for `COCCC1(CNC(=O)Nc2ccc(-n3nccn3)cc2)CCC1` was -2.99%.
Take `c1cnc(C2CCCN2c2cnccn2)cn1` (stereo not drawn): the cytotoxicity at 10 µM was -22.6%.
The value for `Cc1ccc(C(=O)N2CCOCC2)cc1NCc1ccsc1` was -6.96%; that for `CCOCC1CN(S(C)(=O)=O)Cc2nn(C)cc21` (stereo not drawn) was -95.9%.
Take `O=C(NCc1cccs1)C1CCN(c2cc(-n3ccnc3)ncn2)CC1`: the cytotoxicity at 10 µM was -3.27%.
The value for `CSc1ccc(S(=O)(=O)N2CCCCC2CCNC(C)=O)cc1` (stereo not drawn) was -9.61%.
The value for `Cc1cc(C)n(CC2CCCN2CCCS(=O)(=O)N(C)C)n1` (stereo not drawn) was -13.2%.
The value for `CCN(CCc1ccccc1)Cn1nc(C)c2c(C)onc2c1=O` was -5.18%; that for `c1cnc(-c2nc(CN3CCC(c4ccn[nH]4)CC3)cs2)nc1` was -2.97%.
As to `CCn1cc(NC(=O)NCc2ccc(CN3CCOCC3)cc2)cn1`, the cytotoxicity at 10 µM is -6.63%.
The value for `Cc1nc2n(n1)CC(Nc1nc(-c3ccccc3)no1)CC2` (stereo not drawn) was 0.658%; that for `COc1cccc(CN2C[C@@H]3COC[C@]3(CNC(=O)C3CC3)C2)c1` was -99%.
For `Cc1cc(C[S+]([O-])Cc2ccccc2F)on1` (stereo not drawn), the cytotoxicity at 10 µM was -8.37%.
The value for `O=C(CCN1CCN(c2ccc3nncn3n2)CC1)NC1CCCC1` was -27.5%.
The result for `O=C(Nc1nncs1)c1ccc(-n2cnnn2)cc1` reads 5.25%.
The result for `CO[C@@H]1CCC[C@@H](N(C)C(=O)c2cc(F)ccc2F)[C@H]1O` reads -5.38%; that for `c1csc(CN2Cc3[nH]nc(COCC4CC4)c3C2)c1`, 6.22%; that for `Cc1cccc(C)c1OCCC(=O)N1CCC(c2nncn2C)CC1`, -12%.
With `c1ccc(CN2CCC3(CC2)CC(Nc2nccs2)CO3)nc1` (stereo not drawn), the cytotoxicity at 10 µM is -78.2%.
Take `COc1ccc(-c2cccc3c2OC(CN)C3)cc1F` (stereo not drawn): the cytotoxicity at 10 µM is -51.4%.
The value for `Cc1nc(CN2CCC(C(=O)N(C)C3CCC(C)CC3)CC2)cs1` (stereo not drawn) was 2.84%.
Consider `COCCN1CCCC1c1ccnc(-c2ccccc2)n1` (stereo not drawn), for which the cytotoxicity at 10 µM came out at 1.09%.
For the compound `COc1ccc(S(=O)(=O)NCC(O)c2sccc2C)cc1Cl` (stereo not drawn), the cytotoxicity at 10 µM came to 1.17%.
The result for `Cc1cc(N2CCC(Cc3ncccn3)C2)ncn1` (stereo not drawn) reads 0.146%.
Take `O=C(COCC1CC1)N1CCSCC1`: the cytotoxicity at 10 µM was -21.2%.
The value for `Cc1ccc(OCC(C)NS(=O)(=O)Cc2ccon2)cc1` (stereo not drawn) was -4.84%; that for `CC(NC(=O)Cn1cccn1)c1ccc2c(c1)OCCO2` (stereo not drawn) was -2.23%.
The value for `Fc1ccc(-c2n[nH]cc2-c2ccnc(NCCN3CCCC3)n2)cc1` was 9.05%; that for `CCN(CC(=O)NC)C(=O)Cc1nc(-c2ccco2)oc1C` was 22.8%.
The result for `Cc1cc(C)c(C(=O)N(C)CCN(C)C(=O)c2[nH]c(C)cc2C)[nH]1` reads -1.91%.
For `Cc1cc2n(n1)[C@@H](C(F)(F)F)C[C@@H](C1CCN(C(=O)C(C)C)CC1)N2`, the cytotoxicity at 10 µM is -30%.
The value for `CNC(=O)Cc1ccc(NC(=O)NC2(c3cccc(F)c3)CC2)cc1` was 5.74%.
The value for `CCn1ccnc1CN1CCCC1c1c(C)nn(C)c1OC` (stereo not drawn) was -0.386%; that for `Cc1ccsc1C(=O)N1CCCN(Cc2cscn2)CC1` was -12.4%.
The result for `CC(=O)N(Cc1noc(C)n1)C1CCN(CC2(O)CCCCC2)C1` (stereo not drawn) reads 5.69%.
Take `CCOc1ccc(C(F)(F)F)cc1NCc1cc(C)on1`: the cytotoxicity at 10 µM is -49.3%.
As for `COc1ccc2c(ccn2CCC(=O)NCc2ccc(C(=O)O)cc2)c1`, the cytotoxicity at 10 µM is 2.25%.
The result for `Cc1noc(COCC(=O)N2CCCC(c3nccs3)C2)n1` (stereo not drawn) reads 0.172%; that for `O=C(NCc1cccc(F)c1)N1CCc2ncnc(NC3CC3)c2CC1`, -105%; that for `CC(=O)NC1CCCN(C(=O)Nc2nnc(C(C)C)s2)C1` (stereo not drawn), 12.6%.
In the case of `Cc1ccoc1C(=O)N1CC[C@@]2(C[C@H](NS(C)(=O)=O)CCO2)C1`, the cytotoxicity at 10 µM came to 7.43%.
The result for `COCCn1ccc(NC(=O)Nc2ccccc2)n1` reads -0.0425%.
Take `Cc1nc(C)n(CCCNc2ncnc(C)c2C)n1`: the cytotoxicity at 10 µM was -1.74%.
The result for `OC(COCc1ccco1)CN1CCC(Cn2cccn2)CC1` (stereo not drawn) reads -1.73%; that for `COCCNC(=O)NC(=O)CNc1c(F)cccc1N1CCCC1`, -2.05%; that for `Cc1noc([C@]23COC[C@H]2CN(C(=O)CN(C)C)C3)n1`, -104%.
The value for `COc1ccc2c(c1)OCC(CNC(=O)c1cnc(NC(C)C)nc1)C2` (stereo not drawn) was -5.07%; that for `CCCNC(=O)CSCc1ccc(S(=O)(=O)N(C)C)o1` was 9.8%.
With `NC(CNS(=O)(=O)Cc1cccc2cccnc12)c1ccccc1` (stereo not drawn), the cytotoxicity at 10 µM was -5.39%.
The value for `Cc1ccc(CN(C(=O)NCCNC(=O)c2cccnc2)C(C)C)o1` was -6.06%; that for `CC(C)CCC1=NC2(CCN(C(=O)N3CCN(C)CC3)CC2)C(=O)N1` was -6.08%; that for `CN(C)CC1CN(Cc2nc(-c3cccnc3)no2)CCO1` (stereo not drawn) was -2.03%.
The value for `CCOC(=O)CN(C)Cc1cnc(C)s1` was 20.2%; that for `COc1ccc2nnc(CCCC(=O)NCc3cccn3C)n2n1` was 3.85%.
The result for `CC(C)NC(=O)c1ccc2nnc(C3CCN(C(=O)NC(C)C)C3)n2c1` (stereo not drawn) reads -5.42%.
`Cc1noc(C)c1C1CCCN1C(=O)CN1C(=O)OC(C)(C)C1=O` (stereo not drawn): the cytotoxicity at 10 µM is -2.57%.
The result for `COC(=O)c1cccn1C1CCN(S(=O)(=O)c2ccccc2)CC1` reads -11.1%; that for `NC(=O)C(NC(=O)COC1CCCCC1)c1ccccc1` (stereo not drawn), -4.65%; that for `Cc1[nH]c2ccccc2c1-c1ccnc(NCCN2CCCCC2)n1`, -1.36%.
The result for `Cc1cc(N2CCCCC2)nc(N(CCO)CCO)c1C#N` reads -7.32%; that for `CN(C)c1ncc(-c2cc(C(=O)NCCO)n(CC3CC3)c2)cn1`, -3.53%.
The result for `CC(C)S(=O)(=O)N1CCC(c2cc3n(n2)[C@@H](C(F)(F)F)C[C@@H](C)N3)C1` (stereo partly drawn) reads -1.96%.
Consider `Cc1cnn(CC2CCCCN2Cc2nc(C)c3ccccc3n2)c1` (stereo not drawn), for which the cytotoxicity at 10 µM was -8.54%.
The value for `Cc1nn(C)cc1CN(C)C(=O)c1cccnc1` was 0.992%; that for `O=C(NC[C@]1(O)CCN(Cc2ccccc2F)C[C@H]1O)c1c[nH]cn1` was 4.41%.

Values taken from ChEMBL document CHEMBL4513216, “Probing the Open Global Health Chemical Diversity Library for Multistage-Active Starting Points for Next-Generation Antimalarials” (ACS Infect Dis, 2020).
